The source made the active and inactive calls.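 How the source made its calls, unless noted: active means GFP response above 150% of the DMSO control; inconclusive means fewer than 70 events counted in any yeast strain; inactive means the rest.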
Assay: hit retest on RPL19A-GFP reporter strain – cell-based, S. cerevisiae, flow cytometry, cherry picks, mother/daughter gates, confirmation (AID 2270;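 active means GFP response below 50% of the DMSO control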)
Conditions: 3 h, at 10 µM, stronger effect = lower value, 100 = same GFP as DMSO wells

Structure (SMILES)	GFP response vs DMSO
COc1cc(/C=C/C(=O)c2c(O)n(CCc3ccccc3)c(=O)[nH]c2=O)ccc1O	103% (inactive)
CCC(C)N1C(=O)/C(=C\c2cnc(N(C)C)nc2)C(=O)NC1=S (stereo not given)	104% (inactive)
CC1(C)OC(c2ccccc2)=C/C(=C/C=C2C(=O)NC(=S)NC2=O)O1	97.8% (inactive)
Cc1ccc(N2C(=O)NC(=O)/C(=C\c3cn(CC(=O)O)c4ccccc34)C2=O)cc1	100% (inactive)
CCN1C(=O)NC(=O)/C(=C\c2cn(CC(=O)N3CCCC3)c3ccccc23)C1=O	97.3% (inactive)
O=[N+]([O-])c1ccc(N2CCNCC2)cc1Sc1ccccn1	98.4% (inactive)
O=C1NC(=S)N(c2ccccc2)C(=O)/C1=C/c1ccco1	98.8% (inactive)
C[C@]12CCC(=O)C(O)=C1CC[C@@H]1[C@@H]2CC[C@]2(C)C(=O)CC[C@@H]12	99.3% (inactive)
CCCCn1c(=O)c(C(=O)Nc2ccsc2C(=O)OC)c(O)c2ccccc21	101% (inactive)

Same assay, conditions: 3 h, measured here: daughter cell gate, at 10 µM, stronger effect = lower value, 100 = same GFP as DMSO wells

Structure (SMILES)	GFP response vs DMSO
COc1cc(/C=C/C(=O)c2c(O)n(CCc3ccccc3)c(=O)[nH]c2=O)ccc1O	104%
CCC(C)N1C(=O)/C(=C\c2cnc(N(C)C)nc2)C(=O)NC1=S (stereo not given)	98.4%
CC1(C)OC(c2ccccc2)=C/C(=C/C=C2C(=O)NC(=S)NC2=O)O1	99.3%
Cc1ccc(N2C(=O)NC(=O)/C(=C\c3cn(CC(=O)O)c4ccccc34)C2=O)cc1	100%
CCN1C(=O)NC(=O)/C(=C\c2cn(CC(=O)N3CCCC3)c3ccccc23)C1=O	97.3%
O=[N+]([O-])c1ccc(N2CCNCC2)cc1Sc1ccccn1	98.4%
C[C@]12CCC(=O)C(O)=C1CC[C@@H]1[C@@H]2CC[C@]2(C)C(=O)CC[C@@H]12	97.5%
CCCCn1c(=O)c(C(=O)Nc2ccsc2C(=O)OC)c(O)c2ccccc21	94.9%

Same assay, conditions: 3 h, measured here: mother cell gate, at 10 µM, stronger effect = lower value, 100 = same GFP as DMSO wells

Structure (SMILES)	GFP response vs DMSO
COc1cc(/C=C/C(=O)c2c(O)n(CCc3ccccc3)c(=O)[nH]c2=O)ccc1O	103%
CCC(C)N1C(=O)/C(=C\c2cnc(N(C)C)nc2)C(=O)NC1=S (stereo not given)	93.8%
CC1(C)OC(c2ccccc2)=C/C(=C/C=C2C(=O)NC(=S)NC2=O)O1	98.5%
Cc1ccc(N2C(=O)NC(=O)/C(=C\c3cn(CC(=O)O)c4ccccc34)C2=O)cc1	101%
CCN1C(=O)NC(=O)/C(=C\c2cn(CC(=O)N3CCCC3)c3ccccc23)C1=O	96.9%
O=[N+]([O-])c1ccc(N2CCNCC2)cc1Sc1ccccn1	99.4%
O=C1NC(=S)N(c2ccccc2)C(=O)/C1=C/c1ccco1	91.4%
C[C@]12CCC(=O)C(O)=C1CC[C@@H]1[C@@H]2CC[C@]2(C)C(=O)CC[C@@H]12	99.2%
CCCCn1c(=O)c(C(=O)Nc2ccsc2C(=O)OC)c(O)c2ccccc21	100%

Assay: yeast TOR pathway reporter LAP4-GFP change – cell-based, cherry picks, flow cytometry, mother/daughter gates, confirmation (AID 2271);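 further: ratio of sample to DMSO plate mean so 100% equals DMSO level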
Conditions: S. cerevisiae LAP4-GFP strain, 3 h, at 10 µM, stronger effect = higher value
In short: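 System: GFP-fusion yeast strain | Input: Yeast cells seeded at OD600 of 0.2 | Technique: HT flow cytometry, GFP fluorescence channel | Read-out: % GFP response vs DMSO | Dosing: Single test-compound dose, 10 µM final | Controls: Positive rapamycin (400 ng/mL), negative DMSO | Times: 3 h treatment at 30 °C with rotation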

Structure (SMILES)	GFP response relative to DMSO
COc1cc(/C=C/C(=O)c2c(O)n(CCc3ccccc3)c(=O)[nH]c2=O)ccc1O	90% (inactive)
CCC(C)N1C(=O)/C(=C\c2cnc(N(C)C)nc2)C(=O)NC1=S (stereo not given)	97.4% (inactive)
CC1(C)OC(c2ccccc2)=C/C(=C/C=C2C(=O)NC(=S)NC2=O)O1	203% (active)
Cc1ccc(N2C(=O)NC(=O)/C(=C\c3cn(CC(=O)O)c4ccccc34)C2=O)cc1	102% (inactive)
CCN1C(=O)NC(=O)/C(=C\c2cn(CC(=O)N3CCCC3)c3ccccc23)C1=O	102% (inactive)
O=[N+]([O-])c1ccc(N2CCNCC2)cc1Sc1ccccn1	91.4% (inactive)
O=C1NC(=S)N(c2ccccc2)C(=O)/C1=C/c1ccco1	112% (inactive)
C[C@]12CCC(=O)C(O)=C1CC[C@@H]1[C@@H]2CC[C@]2(C)C(=O)CC[C@@H]12	102% (inactive)
CCCCn1c(=O)c(C(=O)Nc2ccsc2C(=O)OC)c(O)c2ccccc21	94.4% (inactive)

Same assay, conditions: S. cerevisiae LAP4-GFP strain, 3 h, measured here: daughter cell gate response, at 10 µM, stronger effect = higher value

Structure (SMILES)	GFP response relative to DMSO
COc1cc(/C=C/C(=O)c2c(O)n(CCc3ccccc3)c(=O)[nH]c2=O)ccc1O	90.4%
Cc1ccc(N2C(=O)NC(=O)/C(=C\c3cn(CC(=O)O)c4ccccc34)C2=O)cc1	102%
CCN1C(=O)NC(=O)/C(=C\c2cn(CC(=O)N3CCCC3)c3ccccc23)C1=O	102%
O=[N+]([O-])c1ccc(N2CCNCC2)cc1Sc1ccccn1	92.5%
O=C1NC(=S)N(c2ccccc2)C(=O)/C1=C/c1ccco1	116%
C[C@]12CCC(=O)C(O)=C1CC[C@@H]1[C@@H]2CC[C@]2(C)C(=O)CC[C@@H]12	102%
CCCCn1c(=O)c(C(=O)Nc2ccsc2C(=O)OC)c(O)c2ccccc21	95.9%

Same assay, conditions: S. cerevisiae LAP4-GFP strain, 3 h, measured here: mother cell gate response, at 10 µM, stronger effect = higher value

Structure (SMILES)	GFP response relative to DMSO
COc1cc(/C=C/C(=O)c2c(O)n(CCc3ccccc3)c(=O)[nH]c2=O)ccc1O	88.9%
CC1(C)OC(c2ccccc2)=C/C(=C/C=C2C(=O)NC(=S)NC2=O)O1	160%
Cc1ccc(N2C(=O)NC(=O)/C(=C\c3cn(CC(=O)O)c4ccccc34)C2=O)cc1	104%
CCN1C(=O)NC(=O)/C(=C\c2cn(CC(=O)N3CCCC3)c3ccccc23)C1=O	102%
O=[N+]([O-])c1ccc(N2CCNCC2)cc1Sc1ccccn1	91.1%
O=C1NC(=S)N(c2ccccc2)C(=O)/C1=C/c1ccco1	111%
C[C@]12CCC(=O)C(O)=C1CC[C@@H]1[C@@H]2CC[C@]2(C)C(=O)CC[C@@H]12	103%
CCCCn1c(=O)c(C(=O)Nc2ccsc2C(=O)OC)c(O)c2ccccc21	94.1%

From PubChem BioAssay
